From PMC4783179 (The Journal of comparative neurology, 2015)

What was measured:
5-HT1A receptors = molecular target: T1, 5-HT1A receptors (Rattus norvegicus, UniProt P19327); assay: In vitro autoradiography of 18F-Mefway, rat brain slices; format: binding
T1 sequence (P19327 1-422): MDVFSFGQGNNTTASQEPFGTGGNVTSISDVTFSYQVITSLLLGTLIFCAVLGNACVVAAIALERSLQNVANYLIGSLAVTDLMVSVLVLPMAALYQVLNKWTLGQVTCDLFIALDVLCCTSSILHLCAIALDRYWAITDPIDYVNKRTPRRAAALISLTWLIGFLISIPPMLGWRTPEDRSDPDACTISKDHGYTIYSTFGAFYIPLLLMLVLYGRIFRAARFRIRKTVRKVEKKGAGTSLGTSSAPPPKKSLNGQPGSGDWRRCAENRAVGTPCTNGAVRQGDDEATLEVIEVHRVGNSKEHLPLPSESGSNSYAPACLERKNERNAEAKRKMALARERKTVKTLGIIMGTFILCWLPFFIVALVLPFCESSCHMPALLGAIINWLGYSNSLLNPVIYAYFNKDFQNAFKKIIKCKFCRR
Procedure, shortened: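 Horizontal 10 µm slices covering hippocampus, frontal cortex, dorsal raphe and cerebellum. Sources: frozen brains of male BALB/c mice (25 g) or male Sprague-Dawley rats (250–300 g). Preincubated in 50 mM Tris-HCl pH 7.4 for 10 min at room temperature, then 37–185 kBq/mL tracer at 37 °C for 1 h. […] Washed, then phosphor screen for 24 h. Regional DLU/mm² expressed as ratios to cerebellum as reference.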

5-HT7 = 5-HT7 (Homo sapiens, UniProt P34969); assay: NIMH PDSP binding affinity, human cloned receptor
5-HT7, sequence (P34969 whole entry): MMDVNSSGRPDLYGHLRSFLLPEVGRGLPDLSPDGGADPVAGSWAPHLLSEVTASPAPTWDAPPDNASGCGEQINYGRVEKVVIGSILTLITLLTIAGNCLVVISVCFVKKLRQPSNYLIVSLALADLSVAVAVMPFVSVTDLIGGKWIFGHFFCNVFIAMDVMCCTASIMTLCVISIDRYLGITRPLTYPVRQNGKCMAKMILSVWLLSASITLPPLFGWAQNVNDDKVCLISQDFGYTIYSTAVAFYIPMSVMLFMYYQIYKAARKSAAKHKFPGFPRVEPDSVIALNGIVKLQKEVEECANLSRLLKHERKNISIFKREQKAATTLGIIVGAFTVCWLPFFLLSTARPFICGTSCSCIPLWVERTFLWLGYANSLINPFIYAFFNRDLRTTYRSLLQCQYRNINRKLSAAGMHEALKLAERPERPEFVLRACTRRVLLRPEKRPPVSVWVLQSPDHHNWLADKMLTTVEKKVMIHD

In the case of `COc1ccccc1N1CCN(CCN(C(=O)C2CCC(CF)CC2)c2ccccn2)CC1` (stereo not drawn) [Mefway], the “Binding displaced in hippocampus and cortex” value (5-HT1A receptors; in the presence of 10 μM of WAY-100635, rat (all the species)) is reported as > 95%, the “Ratio in cortical regions, autoradiography” value (5-HT1A receptors; rats) is reported as > 10 and the “Ratio of hippocampus to cerebellum, autoradiography” value (5-HT1A receptors; rats, brain slices incubated for one hr) is reported as 30. The “Ratio of raphe to cerebellum, autoradiography” value (5-HT1A receptors; rats, horizontal sections) was 23, the “% human 5HT1A Selectivity, 5-HT7” value (5-HT7; [5-HT1A affinity/other receptor affinity]×100, 5-HT1A 0.6 or 2.2 nM for WAY-100635, 0.9 nM for Mefway) was 0.30% and the Ki (5-HT7; read-out: Binding affinity, Ki, 5-HT7, human cloned receptor, PDSP) was 0.297 µM.
